In the library only some 4.5% were active in any assay of this set; here they are far more common.
TAAR1 ag – human TAAR1 agonism; Q96RJ0; CHO RD-HGA16 TAAR1, Fluo-8 calcium fluorescence; vehicle wells 0%, saturating PEA agonist 100%; activation, % at 3 µM; 0.99% of 360,000 active; AID 624467;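 active = activation above the mean activation of all test compounds in the run plus 3 SD, cut at about 38% in these data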
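Test system: RD-HGA16 (CHO) cells co-expressing Gα16 and hTAAR1; dosing: one-point dosing at 3 µM (nominal); timing: 17-24 h seeding, 75 min 37 °C dye, 30 min RT; signal: kinetic Fluo-8 calcium fluorescence; read-out basis: % activation relative to PEA EC100 response; controls: DMSO and PEA EC100; replicates: n 1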
OX1R antag-1 – human HCRTR1 antagonism; O43613; CHO/OX1R cells, Fluo-8 calcium fluorescence, orexin A; inhibition, % at 5 µM; 0.43% of 330,000 active;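 active = inhibition above its plate's threshold, mean inhibition of all tested compounds on the plate plus 3 SD, cut at about 37% in these data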;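 note: 0% = orexin A challenge wells and 100% = SB-334867-A antagonist wells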
Target sequence (O43613 whole entry, looked up): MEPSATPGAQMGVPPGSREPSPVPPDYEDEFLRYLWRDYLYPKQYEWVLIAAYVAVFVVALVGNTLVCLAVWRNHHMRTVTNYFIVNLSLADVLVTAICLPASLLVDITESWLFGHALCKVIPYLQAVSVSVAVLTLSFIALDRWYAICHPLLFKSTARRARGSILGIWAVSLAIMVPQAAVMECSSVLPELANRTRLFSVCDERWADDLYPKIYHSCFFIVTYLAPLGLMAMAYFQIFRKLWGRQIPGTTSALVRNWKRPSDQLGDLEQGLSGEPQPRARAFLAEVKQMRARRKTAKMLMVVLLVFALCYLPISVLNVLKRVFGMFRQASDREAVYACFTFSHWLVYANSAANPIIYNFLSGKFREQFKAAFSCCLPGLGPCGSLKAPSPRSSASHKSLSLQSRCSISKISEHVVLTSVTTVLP
TAAR1 antagonist – human TAAR1 antagonism. CHO RD-HGA16 TAAR1, Fluo-8 calcium fluorescence, antagonist. inhibition, % at 3 µM. Q96RJ0. 1.5% of 360,000 active. AID 624466;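 active = inhibition above a per-plate cutoff, the mean inhibition of test compounds on that plate plus 3 SD, cut at about 49% in these data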;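 note: 0% = DMSO plus EC80 beta-PEA response and 100% = DMSO alone without agonist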
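Material: RD-HGA16 CHO cells with stable hTAAR1 and Gα16; Dosing: single nominal final test compound concentration of 3 µM; Schedule: seeding 17-24 h prior, 75-min 37 °C, 30-min RT dye loading; Detection: kinetic Fluo-8 calcium fluorescence measurement; Measure: % inhibition from peak post-agonist over basal fluorescence ratio; Benchmarks: vehicle and agonist controls.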
CHO parental Ca – counter-screen for OX1R antagonists: effect in parental CHO cells; parental CHO-K1, ATP-induced calcium, Fluo-8 fluorescence; inhibition, % at 5.6 µM; 0.63% of 330,000 active; AID 463079;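 active = inhibition above that plate's mean sample inhibition plus 3 SD, cut at about 26% in these data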;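 note: 0% = ATP-challenged DMSO wells and 100% = DMSO wells without ATP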
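Assay system – parental CHO cells · Reagent – ATP stimulus · Detection – intracellular calcium via Fluo-8 no-wash fluorescent dye · Evaluation – percent inhibition of ATP-evoked calcium rise, normalized to controls · Controls – ATP wells versus no-ATP DMSO wells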
GPR7 antagonist – blocks human GPR7 receptor signaling; P48145; AID 1861; inhibition, % at 4.4 µM; GPR7-expressing cells, fluorescence antagonist assay; 1.1% of 290,000 active; in the data active = inhibition above about 16%, passing the limit was not always enough;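 note: cells stimulated with the agonist NPW; 0% = agonist with vehicle and 100% = vehicle without agonist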
OX1R antag-2 – OX1R (human) antagonism; O43613; OX1R-expressing cells, FRET antagonist read-out; inhibition, % at 6.6 µM; 1.8% of 330,000 active; AID 485270; in the data active = inhibition mostly above about 38%, no sharp cut-off; inactive = mostly below about 40%;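 note: 0% = agonist challenge alone and 100% = reference antagonist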
GPR7 antag conf – confirmation of human GPR7 antagonists; AID 1952; GPR7-expressing cells, calcium fluorescence antagonist mode; shares compounds with GPR7 antagonist; 52% of 2,400 active; inhibition, % at 4.4 µM; in the data active = inhibition above about 24%;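 note: stimulated with the GPR7 agonist NPW; 0% = agonist plus vehicle and 100% = vehicle alone without agonist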
MCHR1 antag – MCHR1 (human) antagonism in GPR7 counter-screen; shares compounds with GPR7 antagonist; MCHR1-expressing cells, fluorescence antagonist assay; inhibition, % at 4.4 µM; 62% of 2,400 active; AID 2148; in the data active = inhibition above about 22%;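 note: 0% = vehicle with agonist and 100% = vehicle without agonist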
OX1R Fluo8 conf – confirmation of human orexin 1 receptor antagonists. 38% of 1,100 active. CHO/OX1R cells, orexin A calcium Fluo-8 fluorescence. inhibition, % at 5 µM. shares compounds with OX1R antag-1; in the data active = inhibition above about 29%;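 note: 0% = agonist challenge alone and 100% = reference antagonist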
CHO Ca triplic – counter-screen for OX1R antagonists: effect in parental CHO cells | shares compounds with OX1R antag-1 | parental CHO-K1, ATP-induced calcium, Fluo-8 fluorescence | 9.3% of 1,100 active | inhibition, % at 5.6 µM;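 active = inhibition above a per-plate limit, the mean inhibition of that plate's test compounds plus 3 SD, cut at about 25% in these data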;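 note: 0% = ATP challenge with DMSO and 100% = DMSO without ATP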
Active calls of the source: *; . = no result given.

SMILES	TAAR1 ag	OX1R antag-1	TAAR1 antagonist	CHO parental Ca	GPR7 antagonist	OX1R antag-2	GPR7 antag conf	MCHR1 antag	others
Oc1cccc(N2CCN(c3cccc(O)c3)CC2)c1	4	.	-9	.	.	.	.	.
Cc1ncsc1CCOC(=O)c1cccc([N+](=O)[O-])c1	1	-1	-6	-9	22*	33	-18	34*
O=C(COc1ccc(F)cc1)N1CCc2ccccc2C1	6	-15	-8	-5	28*	13	21	9
COc1ccccc1C1CC(c2ccc(Cl)cc2)Nc2ncnn21 (stereo unspecified)	18	-26	4	6	.	41	.	15
COc1ccc(CCNCC(O)Cn2c3ccccc3c3ccccc32)cc1OC (stereo unspecified)	18	23	5	16	43*	0	56*	74*
Cc1ccc(N(C(=O)c2csnn2)C(C(=O)NC2CCCC2)c2ccncc2)c(C)c1 (stereo unspecified)	6	-16	-7	-14	41*	13	-7	-7
Cc1cc2c(nc1C)CCCN2S(=O)(=O)c1ccc(C(F)(F)F)cc1	1	.	-4	.	.	.	.	.
O=C(CNS(=O)(=O)c1ccc(Br)s1)NCCc1ccc(Cl)cc1	3	21	19	-7	25*	21	3	34*	OX1R Fluo8 conf=-5;CHO Ca triplic=-3
CC1(C(=O)NS(=O)(=O)c2ccccc2C(F)(F)F)CCN1C(=O)c1cccc(F)c1 (stereo unspecified)	3	.	-5	.	.	.	.	.
CC1CCN(CC(O)COC2CC(C)CCC2C(C)C)CC1 (stereo unspecified)	14	-7	-1	-26	23*	11	18	15
Nc1nc(Cl)cc(N2CCCC2)n1	3	-16	-15	-2	-5	10	.	.
COc1ccc2cc(-c3ccccc3)c(=O)oc2c1	6	-19	-16	-3	1	8	.	.
CCOC(=O)N1CCN(C(=O)c2oc3ccc(S(=O)(=O)N4CCCCCC4)cc3c2C)CC1	11	-32	2	-41	4	-13	.	.
CC(=O)Oc1ccc(/C(C)=N\N2CCN(Cc3ccc(Cl)cc3)CC2)cc1	3	0	-2	-11	-10	10	.	.
COc1ccc(-c2cc(C)no2)cc1S(=O)(=O)N1CCOc2ccccc21	-1	0	-10	-13	23*	17	13	18
Nc1[nH]c(C(=O)c2ccc(Br)cc2)c(-c2ccccc2Cl)c1C(=O)NCCc1c[nH]c2ccccc12	9	.	6	.	.	.	.	.
Cc1ccc(C)c(OCCn2cc(C(=O)O)c3ccccc32)c1	3	7	13	-7	95*	22	6	6
Cc1ccc([N+](=O)[O-])cc1NC(=O)CN(C1CCCCC1)S(=O)(=O)c1ccc(Cl)cc1	0	.	10	.	3	.	.	.
Cc1cc(C(=O)COC(=O)c2ccc(O)cc2O)c(C)n1-c1ccccc1	1	33	35	8	.	2	.	.	OX1R Fluo8 conf=5;CHO Ca triplic=8
CC(NC(=S)NC1CCCCC1)c1ccc(C(C)(C)C)cc1 (stereo unspecified)	16	19	5	21	25*	17	40*	61*
CN(c1ccc(OCC(=O)NCCc2ccccc2)cc1)S(=O)(=O)c1ccc(Cl)cc1	4	36	11	-8	.	23	.	.	OX1R Fluo8 conf=26;CHO Ca triplic=-12
Cc1nc(N2CCC(C)CC2)c2c(C)c(C(=O)Nc3cccc(C(F)(F)F)c3)sc2n1	0	-15	-7	-5	25*	4	-29	-4
CC1(C(=O)NS(=O)(=O)c2ccc(F)cc2F)CCN1C(=O)Cc1ccc(Cl)cc1Cl (stereo unspecified)	2	.	-3	.	.	.	.	.
CCCCN(C(=O)C1=NN(c2ccccc2)C(=O)CC1)c1c(N)n(CC(C)C)c(=O)[nH]c1=O	8	-11	-6	-4	.	-2	.	.
COc1ccc(/C=N/NC(=O)c2ccc(NC(=O)c3cccc([N+](=O)[O-])c3)cc2)c(OC)c1	10	-29	31	-11	0	44	.	.
SMILES	TAAR1 ag	OX1R antag-1	TAAR1 antagonist	CHO parental Ca	GPR7 antagonist	OX1R antag-2	GPR7 antag conf	MCHR1 antag	others
O=C(NCCN1CCOCC1)c1cc(Br)ccc1Cl	10	-1	-13	-3	29*	3	-12	12
Cc1ccc2sc(N(CCCN(C)C)C(=O)CCS(=O)(=O)c3ccccc3)nc2c1C	24	-10	5	-7	48*	2	43*	51*
COCC(=O)Nc1cc(C(=O)NCC(C)C)ccc1Cl	2	32	2	2	-6	6	.	.	OX1R Fluo8 conf=-3;CHO Ca triplic=-1
COc1cccc(C(=O)COc2cccc(NC(=O)c3cccc([N+](=O)[O-])c3)c2)c1	17	26	68*	13	29*	40	29*	69*
CC[C@@H]1CC2=C(C(=O)OC(C)(C)O2)[C@@H](c2ccc(Cl)cc2)O1	-1	.	-10	.	.	.	.	.
CN1C2CCC1/C(=C\c1ccccc1F)C(=O)/C2=C/c1ccccc1F	12	-1	-16	-11	28*	1	22	34*
CCOC(=O)C1CCN(S(=O)(=O)c2ccc(CC)cc2)CC1	-1	-8	-18	-8	21*	9	16	25*
CCCCCCNC(=O)CC(c1ccccc1)c1cc(Br)ccc1O (stereo unspecified)	12	35	35	17	-6	53	.	.	OX1R Fluo8 conf=-13;CHO Ca triplic=-15
CCOC(=O)C1(Cc2ccccc2C)CCCN(C(=O)c2sccc2C)C1 (stereo unspecified)	6	-15	-20	-12	43*	10	15	48*
COc1ccccc1-c1nnc(-c2ccc(C)cc2)o1	2	-27	-9	-16	.	31	.	.
Cc1nn(-c2ccccc2)c(C)c1NC(=O)COC(=O)c1ccccc1	6	-7	12	-12	.	2	.	.
O=C1C2C3c4ccccc4C(c4ccccc43)C2c2nc3ccccc3n21 (stereo unspecified)	19	-29	45	-19	22*	17	8	32*
CN1CCN(c2ccccc2NC(=O)COc2ccccc2)CC1	4	-28	-1	-20	22*	13	15	12
